# Measured values published in article PMC5365239 (Chemical Science, 2016).
# Assays:
# cellular GSH = assay: Cellular GSH concentration by LC-ESI-MS/MS after NEM alkylation; format: cell-based, human; conditions: OVCAR5, 20 μM BSO
# Outline: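 Adherent OVCAR5 cells held in RPMI-1640 with 20 μM BSO for 24 hours before HPG incorporation. Cellular GSH was alkylated with NEM and then quantified by LC-ESI-MS/MS.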
# OVCAR5 cells = assay: MTS cytotoxicity assay after CuAAC reaction / GSH depletion; format: cell-based, human; conditions: low concentration (20 μM) BSO
# Outline: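 HPG-incorporated OVCAR5 cells were exposed 10 min to CuAAC reaction mixtures. They were then returned to RPMI-1640 for 24 hours before viability was read by MTS assay. For GSH depletion, cells were first held 24 hours in RPMI-1640 containing 20 μM BSO before HPG incorporation.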
# [1] = Cu^I-ligand dissociation constant, competition assay with bicinchoninic acid; format: binding; conditions: read-out: Dissociation constant (KD) of Cu^I-ligand; BCA competition assay
Kd [1],SMILES,Cellular GSH concentration (cellular GSH; 24 h),Reduction of the cellular GSH level (cellular GSH; 24 hours),Cytotoxicity of GSH depletion (in words) (OVCAR5 cells)
,"CCCCS(=N)(=O)CCC(N)C(=O)O (stereo not shown) [BSO, buthionine sulfoximine]",4.9 ± 0.4 µM,99.7%,No cytotoxicity
0.031 nM,"N[C@@H](CCC(=O)N[C@@H](CS)C(=O)NCC(=O)O)C(=O)O [GSH, reduced glutathione]",,,
